Experimental data from ChEMBL document CHEMBL3769304, “Potent α-amino-β-lactam carbamic acid ester as NAAA inhibitors. Synthesis and structure-activity relationship (SAR) studies” (Eur J Med Chem, 2016).
≈ marks a conversion by molar mass, not a printed value.

Experiments:
[1] = species on record: Homo sapiens; experiment: Selectivity ratio of IC50 for human acid ceramidase to IC50 for recombinant human NAAA
[2] = Half life in mouse liver microsomes preincubated for 15 mins followed by NADPH addition measured after 1 hr by LC/MS-MS analysis; type: ADME
[3] = Kinetic solubility of the compound in PBS at pH 7.4 after 24 hrs by UPLC/MS analysis; type: physicochemical; details: read-out: Kinetic_solubility
Procedure, shortened: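 Kinetic solubility measured in PBS, pH 7.4; mean of three or more determinations.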

[4] = molecular target: T1, Acid ceramidase (Homo sapiens, UniProt Q13510); experiment: Inhibition of human acid ceramidase by UPLC/MS analysis
T1 sequence (Q13510 whole entry): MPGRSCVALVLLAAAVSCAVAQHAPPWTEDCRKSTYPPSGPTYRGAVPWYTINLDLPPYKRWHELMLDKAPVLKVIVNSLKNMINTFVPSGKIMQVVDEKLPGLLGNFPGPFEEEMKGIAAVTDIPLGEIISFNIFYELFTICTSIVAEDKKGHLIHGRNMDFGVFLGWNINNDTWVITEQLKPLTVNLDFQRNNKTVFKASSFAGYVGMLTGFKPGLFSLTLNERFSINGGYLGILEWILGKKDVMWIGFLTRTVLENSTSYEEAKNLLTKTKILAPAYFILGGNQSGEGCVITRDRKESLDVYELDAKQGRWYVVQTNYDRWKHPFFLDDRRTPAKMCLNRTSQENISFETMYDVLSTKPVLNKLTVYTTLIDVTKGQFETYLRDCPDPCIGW

[5] = Half life in rat liver microsomes preincubated for 15 mins followed by NADPH addition measured after 1 hr by LC/MS-MS analysis; type: ADME
[6] = Half life in rat plasma after 2 hrs by LC/MS-MS analysis; type: ADME, cell-free
[7] = molecular target: T2, Fatty-acid amide hydrolase 1 (Homo sapiens) (UniProt O00519); experiment: Inhibition of human FAAH at 10 uM by fluorescence assay
T2 sequence (whole entry): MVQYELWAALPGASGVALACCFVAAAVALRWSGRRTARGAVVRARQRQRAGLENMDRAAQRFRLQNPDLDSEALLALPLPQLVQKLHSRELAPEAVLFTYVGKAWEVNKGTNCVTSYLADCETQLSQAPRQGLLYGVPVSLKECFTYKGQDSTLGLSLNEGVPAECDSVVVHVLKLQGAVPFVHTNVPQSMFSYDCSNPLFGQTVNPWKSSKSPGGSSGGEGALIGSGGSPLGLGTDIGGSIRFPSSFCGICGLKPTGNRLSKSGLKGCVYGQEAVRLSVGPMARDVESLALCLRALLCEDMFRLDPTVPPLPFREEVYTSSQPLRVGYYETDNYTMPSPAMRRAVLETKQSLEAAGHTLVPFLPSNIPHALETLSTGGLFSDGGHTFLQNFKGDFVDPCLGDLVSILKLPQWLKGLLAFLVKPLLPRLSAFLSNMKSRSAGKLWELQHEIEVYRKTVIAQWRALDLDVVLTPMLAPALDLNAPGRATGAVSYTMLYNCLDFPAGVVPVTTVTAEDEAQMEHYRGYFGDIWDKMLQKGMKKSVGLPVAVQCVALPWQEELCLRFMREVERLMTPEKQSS
Procedure, shortened: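 Enzyme source: membrane pellet (105,000 × g, re-suspended in PBS) from HEK293 cells stably transfected with h-FAAH-1; fluorogenic read-out; percent inhibition at 10 µM from two determinations.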

[8] = Half life in mouse plasma after 2 hrs by LC/MS-MS analysis; type: ADME, cell-free
[9] = molecular target: T3, N-acylethanolamine-hydrolyzing acid amidase (Homo sapiens, UniProt Q02083); experiment: Inhibition of human NAAA expressed in HEK293 cells preincubated for 10 mins followed by N-(4-methyl-2-oxo-chromen-7-yl)-hexadecanamide substrate addition for 50 mins by fluorescence assay; type: cell-based
T3 sequence (Q02083 whole entry): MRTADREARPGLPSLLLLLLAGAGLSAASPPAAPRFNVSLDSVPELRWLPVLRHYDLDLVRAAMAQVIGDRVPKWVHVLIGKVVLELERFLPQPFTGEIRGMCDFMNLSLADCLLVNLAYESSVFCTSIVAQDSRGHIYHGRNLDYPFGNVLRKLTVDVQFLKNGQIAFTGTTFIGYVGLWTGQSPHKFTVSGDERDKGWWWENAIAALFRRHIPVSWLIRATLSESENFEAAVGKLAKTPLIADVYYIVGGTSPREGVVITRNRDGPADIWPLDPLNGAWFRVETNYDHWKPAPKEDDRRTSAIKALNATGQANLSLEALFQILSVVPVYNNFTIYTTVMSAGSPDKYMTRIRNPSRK

[10] = molecular target: T3, N-acylethanolamine-hydrolyzing acid amidase; experiment: Inhibition of human NAAA expressed in HEK293 cells preincubated for 10 mins followed by N-(4-methyl-2-oxo-chromen-7-yl)-hexadecanamide substrate addition for 50 mins by microplate reader analysis

Structure (SMILES) | Ratio IC50 [1] | half-life [2] | solubility kinetic at 24 h [3] | IC50 [4] | half-life [5] | half-life [6] | inhibition [7] | half-life [8] | IC50 [9] | IC50 [10]
O=C(N[C@H]1CNC1=O)OCc1ccc2c(c1)OC(F)(F)O2 | 365 | 30 min | > 250 µM | 8.09 µM | 40 min | > 120 min | < 10% | 25 min |  | 
O=C(N[C@H]1CNC1=O)OCc1ccc2c(c1)CCC2 |  |  |  |  |  |  |  |  | 0.13 µM | 
CCCCc1ccc(COC(=O)N[C@H]2CNC2=O)cc1 | 55 | < 5 min | 83 µM (≈ 22.9 µg/mL) | 0.39 µM | < 5 min | > 120 min | < 10% | 29 min |  | 
O=C(N[C@H]1CNC1=O)OCCCOC1CCCCC1 |  |  |  |  |  |  |  |  | 2.67 µM | 
O=C(N[C@H]1CNC1=O)OCCCC1CCCCC1 |  |  |  |  |  |  |  |  | 0.044 µM | 
Cc1ccc(COC(=O)N[C@H]2CNC2=O)cc1 |  |  |  |  |  |  |  |  | 1.04 µM | 
COc1ccc(CCCCOC(=O)N[C@H]2CNC2=O)cc1 |  |  |  |  |  |  |  |  | 0.52 µM | 
O=C(N[C@H]1CNC1=O)OCCCCc1ccccc1 |  |  |  |  |  |  |  |  | 1.11 µM | 
O=C(N[C@H]1CNC1=O)OCCCCC1CCCCC1 |  | < 5 min | 144 µM (≈ 38.6 µg/mL) | 6.27 µM | < 5 min | 12 min | < 10% | 41 min |  | 
CCCCCCCCC(=O)N[C@H]1CNC1=O |  |  |  |  |  |  |  |  |  | 0.34 µM
O=C(N[C@H]1CNC1=O)OCc1ccc(C2CCCCC2)cc1 | 125 | 5 min | 51 µM (≈ 15.4 µg/mL) | 1.51 µM | < 5 min | 104 min | < 10% | 57 min |  | 
CCCOc1ccc(COC(=O)N[C@H]2CNC2=O)cc1 |  | 11 min | > 250 µM | 2.41 µM | < 5 min | > 120 min | < 10% | 31 min |  | 
O=C(N[C@H]1CNC1=O)OCCCCC1CCC(F)(F)CC1 | 140 | 34 min | > 250 µM | 10.5 µM | 10 min | 7 min | < 10% | 33 min |  | 
O=C(N[C@H]1CNC1=O)OCCCCc1ccc(C(F)(F)F)cc1 |  |  |  |  |  |  |  |  | 0.073 µM | 
